FID counter: compounds displacing fluorescent DNA intercalator, primary screen, artefact control for HCV NS3 helicase inhibitor project, biochemical, FID fluorescence; DNA fluorescent intercalator displacement; inhibition, % at 7.9 µM; 0.17% of 290,000 active; AID 1845, 2009; in the data active means inhibition above about 37%;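 further: 0% = vehicle and 100% = reference compound; higher means more ethidium bromide displaced from hairpin DNA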
UBC13 polyUb: UBC13 polyubiquitin chain formation inhibitors, primary screen, biochemical, TR-FRET, uHTS. 0.47% of 330,000 active. AID 485273, 2010. inhibition, % at 20 µM; in the data active means inhibition above about 45%, passing the limit was not always enough
RAD52 anneal inh: RAD52 DNA annealing inhibitors, primary screen, biochemical, FRET, single point, set 2; DNA repair protein RAD52 homolog (Homo sapiens), P43351; recombinant RAD52 DNA annealing, FRET fluorescence; inhibition, % at 18.7 µM; 0.46% of 360,000 active;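 active means every replicate showing at least 50% inhibition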
RAD54 inh: inhibitors of human RAD54 branch migration, primary screen, biochemical, fluorescence, single point; DNA repair and recombination protein RAD54-like (Homo sapiens), Q92698; RAD54 Holliday junction branch migration, FAM/BHQ fluorescence; inhibition, % at 10.4 µM; 0.14% of 360,000 active; AID 602329, 2012;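 active means mean normalized replicate activity at least 40 and at least half of replicates scoring 40 or more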;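 further: 0% = median of neutral control wells and 100% = median of positive control wells; inhibitors cause a drop in the FAM fluorescence signal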
Target sequence (Q92698 whole entry, looked up): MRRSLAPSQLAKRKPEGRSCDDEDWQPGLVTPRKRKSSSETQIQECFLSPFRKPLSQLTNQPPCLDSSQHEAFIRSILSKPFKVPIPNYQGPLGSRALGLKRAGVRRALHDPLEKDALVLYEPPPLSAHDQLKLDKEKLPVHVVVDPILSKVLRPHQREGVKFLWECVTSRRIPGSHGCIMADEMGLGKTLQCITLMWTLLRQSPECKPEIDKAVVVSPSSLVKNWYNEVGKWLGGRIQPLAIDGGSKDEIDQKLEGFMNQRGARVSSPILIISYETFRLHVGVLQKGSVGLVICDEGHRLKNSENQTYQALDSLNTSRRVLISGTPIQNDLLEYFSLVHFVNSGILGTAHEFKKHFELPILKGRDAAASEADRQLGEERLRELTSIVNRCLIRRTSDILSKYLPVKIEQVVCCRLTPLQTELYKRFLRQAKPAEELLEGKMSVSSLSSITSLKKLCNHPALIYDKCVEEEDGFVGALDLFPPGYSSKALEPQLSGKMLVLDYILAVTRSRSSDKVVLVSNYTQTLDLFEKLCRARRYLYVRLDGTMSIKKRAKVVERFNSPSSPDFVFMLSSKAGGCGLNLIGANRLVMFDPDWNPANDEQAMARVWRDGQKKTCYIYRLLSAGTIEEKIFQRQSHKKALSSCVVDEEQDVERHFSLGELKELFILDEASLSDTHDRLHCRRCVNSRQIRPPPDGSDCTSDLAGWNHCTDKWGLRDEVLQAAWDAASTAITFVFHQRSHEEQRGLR
Neddyl block: inhibitors of cullin neddylation, primary screen, biochemical, TR-FRET, uHTS, NAE and Ubc12; NEDD8-conjugating enzyme Ubc12 (Homo sapiens) + NEDD8-activating enzyme E1 regulatory …; calls only at 25 µM; 0.58% of 360,000 active; in the data active means inhibition above about 36%
Apaf1 inhib: inhibitors of human Apaf-1 apoptosome, primary screen, biochemical, DEVD-Rh110 fluorescence, uHTS. AID 489030, 2010. 0.71% of 330,000 active. inhibition, % at 20 µM. reconstituted apoptosome caspase-3 activity; active means inhibition of at least 40% at 20 µM;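 further: plate controls were DMSO wells for no effect and DEVD-CHO caspase inhibitor wells for full effect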
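System: Apoptosome proteins | Medium: Hepes pH 7.5 with detergent and BSA | Also added: Cytochrome c trigger plus (Z-DEVD)2-Rh110 caspase-3 substrate | Incubation: 30 min compound preincubation, 50 min activation, room temperature | Detection: Rhodamine 110 fluorescence at Ex 480/Em 540 nm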
Apaf-1 inh conf: Apaf-1 inhibitors, single-dose retest, confirmation, biochemical, fluorescence, DEVD-Rh110, 20 µM; inhibition, % at 20 µM; 25% of 1,800 active; AID 504614, 2011; reconstituted apoptosome, caspase-3 DEVD-Rh110 fluorescence; shares compounds with Apaf1 inhib;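 active means mean inhibition of at least 40% at 20 µM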;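 further: plate controls were DMSO wells for no effect and DEVD-CHO caspase inhibitor control wells for full effect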
Rh110 interf inh: Rh110 fluorescence interference by putative Apaf-1 inhibitors, confirmation, artefact control for Apaf-1 inhibitor project, biochemical, 20 µM | shares compounds with Apaf1 inhib | quenched caspase reaction | activation (fluorescence interference), % at 20 µM | 1,800 tested, under 10 active;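 active means signal rise of 40% or more at 20 µM, treated as a fluorescence artifact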
Numbers without * were called inactive; i = inactive; . = no result given. A selection: hits, their analogues and other compounds. The true share with any hit is near 1.6%.

SMILES	FID counter	UBC13 polyUb	RAD52 anneal inh	RAD54 inh	Neddyl block	Apaf1 inhib	Apaf-1 inh conf	Rh110 interf inh
CCC(=O)N(CC)C1=C(O)c2ccccc2C(=O)C1=O	2	-56	-9	.	i	55*	14	-2
C[C@H](CO)N1C[C@H](C)[C@@H](CN(C)C)Oc2ccc(NC(=O)CCCN(C)C)cc2C1=O	.	.	-8	-5	.	.	.	.
O=C(NCc1ccccc1)c1ccc2nc(-c3ccco3)c(-c3ccco3)nc2c1	-7	-24	.	-9	i	65*	28	6
CCCNC(=O)N1CC2(C1)[C@H](c1ccccc1)[C@@H](CO)N2CC1CC1	.	.	-20	.	.	.	.	.
CCN(CC)c1cc(Cl)c2nonc2c1N	2	-16	-13	-8	i	-10	.	.
Cn1nc(-c2ccc(Cl)cc2)c2cc(C(=O)NCC3CCCO3)sc21 (stereo not given)	-19	29	-8	4	i	9	.	.
CCCn1nc(C(=O)Nc2ccc(-n3cnnn3)cc2)c2ccccc2c1=O	.	5	8	-4	i	71*	8	5
CCOC(=O)C1=C(C)N=c2s/c(=C\c3ccc(OCC(=O)O)cc3)c(=O)n2C1c1ccc(Cl)cc1 (stereo not given)	14	-44	-236	-32	i	-34	.	.
CC(=O)Nc1ccc(-c2ccnc3c2CC(C(=O)NCc2ccc(N4CCN(C)CC4)cc2)O3)cc1 (stereo not given)	.	.	35	31	i	.	.	.
O=C(Nc1ccccc1)Nc1ccc2c(c1)[C@H]1C[C@@H](CC(=O)N3CCOCC3)O[C@@H](CO)[C@H]1O2	.	.	.	-7	.	.	.	.
O=c1cc(C=NNc2ccccc2)[nH]c(=O)[nH]1	.	.	-42	.	i	.	.	.
CC(=O)Nc1cccc(NC(=S)Nc2cccc3ccccc23)c1	-3	-9	-8	3	i	97*	16	1
N/C(=N\OC(=O)c1ccc(Cl)cc1Cl)c1cccnc1	2	-5	.	.	i	76*	9	5
O=C1C(NS(=O)(=O)c2cccs2)=C(N2CCN(c3cccc(Cl)c3)CC2)C(=O)c2ccccc21	0	-68	.	2	i	58*	33	14
COc1ccc2c3c(n(C)c2c1)[C@H](CO)N(C(=O)C1CCC1)CC31CCN(C(=O)CN(C)C)CC1	.	.	4	.	.	.	.	.
COc1ccc(OCc2cc(C(=O)N3CCC(OC)CC3)no2)c2ccccc12	-33	0	-2	-6	i	49*	25	6
CCC(=O)N1CC2(C1)[C@@H](c1ccc(-c3ccc(F)cc3)cc1)[C@@H](CO)N2S(C)(=O)=O	.	.	-20	.	.	.	.	.
CCCCCOc1ccc(/C(C)=N/NC2=NCCN2)cc1	16	35	34	13	i	9	.	.
CO[C@H]1CN(C)C(=O)c2cc(NC(=O)Nc3cc(Cl)cc(Cl)c3)ccc2OC[C@H](C)NC[C@@H]1C	.	.	33	.	.	.	.	.
O=C(C[C@@H]1CC[C@H](NS(=O)(=O)c2ccc(F)cc2)[C@H](CO)O1)NCc1ccncn1	.	.	3	5	.	.	.	.
O=C(C[C@H]1CC[C@H]2[C@@H](COC[C@@H](O)CN2S(=O)(=O)c2ccc(F)cc2)O1)N1CCc2ccccc2C1	.	.	-8	-6	.	.	.	.
Cc1ccccc1-c1cnc2c(c1)C(=O)N([C@@H](C)CO)C[C@H](C)[C@@H](CN(C)C(=O)c1ccc(F)cc1)O2	.	.	8	-7	.	.	.	.
CCOc1cccc(N(C(=O)C2COc3ccccc3O2)C(C(=O)NC2CCCCC2)c2ccc(O)cc2)c1 (stereo not given)	-2	3	.	.	i	47*	11	1
C[C@H]1CN([C@@H](C)CO)C(=O)c2cccc(NC(=O)C3CCOCC3)c2O[C@H]1CN(C)Cc1ccc(C(F)(F)F)cc1	.	.	2	-8	.	.	.	.
CC(=O)c1cccc(NC(=O)CSc2ccc(-c3ccco3)nn2)c1	-21	-5	-10	3	i	45*	7	6
SMILES	FID counter	UBC13 polyUb	RAD52 anneal inh	RAD54 inh	Neddyl block	Apaf1 inhib	Apaf-1 inh conf	Rh110 interf inh
Cc1ccc(S(=O)(=O)NC(=O)Nc2ccc(N(C)C)cc2)cc1	8	-45	4	8	i	57*	23	2
CC(=O)c1cc(O)c2ccccc2c1O	-5	-41	-31	-9	i	58*	11	3
O=C(Cc1cc(=O)[nH][nH]1)N/N=C/c1cccc2ccccc12	-9	-11	.	.	i	54*	13	-1
COc1cccc2c1C(=O)c1ccc3ccccc3c1C2=O	28	-8	.	3	i	72*	9	4
CCC(=O)N(C)C[C@H]1Oc2ncc(Br)cc2C(=O)N([C@@H](C)CO)C[C@H]1C	.	.	4	2	.	.	.	.
CC1CCN(C2=C(NS(=O)(=O)c3ccccc3)C(=O)c3ccccc3C2=O)CC1	-3	-62	-8	.	i	60*	34	6
C[C@]12CC[C@H](O)CC1=CCC1C2CC[C@@]2(C)C1CC[C@@H]2NC(=O)[C@@H](N)CO (stereo not given in full)	.	.	-1	.	i	.	.	.
CC1CCCN(C2=C(NS(=O)(=O)c3ccc(Br)cc3)C(=O)c3ccccc3C2=O)C1 (stereo not given)	-6	-49	-15	-8	i	51*	31	-2
Cc1cc(/C=C2/C(=N)N3C(=NC2=O)SN=C3S(C)(=O)=O)c(C)n1-c1ccc(F)cc1	-24	-16	-27	.	i	17	.	.
CC1=NN(c2ccccc2)C(=O)/C1=C/c1ccc(Cl)cc1	-4	-44	-12	-6	i	96*	16	-2
N#Cc1ccc(C23CC4(C2)[C@H](CN(Cc2ccc(-c5ccccc5)cc2)[C@@H]4c2ccccc2)C3c2ccc(C(F)(F)F)cc2)cc1 (stereo not given in full)	.	0	-64	.	.	45*	5	8
CCN(CC)CCN(C(=O)c1ccc2c(c1)CCCC2)c1nc2ccc(C)cc2s1	24	8	-11	-7	i	51*	11	7
CCC(=O)OCCNc1cc(Sc2nc3ccccc3[nH]2)c2nonc2c1[N+](=O)[O-]	7	.	.	.	i	.	.	.
